Furin inhibitor: human furin inhibition. inhibition, % at 20 µM or 30 µM. 220,000 tested, 0.061% active. purified furin, fluorogenic substrate cleavage; in the data active = inhibition above about 25%
NCF1 inh: inhibitors of human p47phox binding; P14598; p47phox/p22phox peptide binding, fluorescence polarization, 2 h; inhibition, % at 24.7 µM; 220,000 tested, 0.53% active; AID 1274;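 active = inhibition above about 30%, limit read from the data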;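 note: 0% = p47phox with labelled peptide and 100% = labelled peptide alone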
Target sequence (P14598 whole entry, looked up): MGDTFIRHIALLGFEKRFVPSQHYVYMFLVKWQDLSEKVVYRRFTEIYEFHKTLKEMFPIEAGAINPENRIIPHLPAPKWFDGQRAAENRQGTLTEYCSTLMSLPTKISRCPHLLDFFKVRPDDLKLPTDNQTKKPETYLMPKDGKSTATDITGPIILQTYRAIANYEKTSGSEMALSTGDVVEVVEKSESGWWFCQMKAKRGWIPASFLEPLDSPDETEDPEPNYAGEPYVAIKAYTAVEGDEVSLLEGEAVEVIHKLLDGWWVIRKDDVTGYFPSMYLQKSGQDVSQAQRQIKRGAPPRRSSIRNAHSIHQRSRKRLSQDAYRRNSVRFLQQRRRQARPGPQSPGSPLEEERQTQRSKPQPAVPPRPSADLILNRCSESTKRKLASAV
RBBP9 inh: blocks human serine hydrolase RBBP9; recombinant RBBP9, FP-Rh probe fluorescence polarization; inhibition, % at 7.94 µM; 220,000 tested, 0.2% active; AID 1515;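 active = inhibition above the campaign mean of all tested compounds plus 3 SD, cut at about 14% in these data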;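 note: plate controls were DMSO wells with RBBP9 for no effect and wells lacking RBBP9 protein for full effect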
Target sequence (O75884 whole entry, looked up): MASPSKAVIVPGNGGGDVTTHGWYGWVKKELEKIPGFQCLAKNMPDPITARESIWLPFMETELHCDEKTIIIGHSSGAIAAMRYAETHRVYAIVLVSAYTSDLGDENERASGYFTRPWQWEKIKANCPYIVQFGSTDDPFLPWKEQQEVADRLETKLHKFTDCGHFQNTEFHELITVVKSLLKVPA
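Measured by: FP readout at 525/598 nm; material: recombinant human RBBP9; also added: Serine-hydrolase probe FP-Rh, 375 nM pre-mixing; medium: Tris buffer pH 8.0, NaCl, Pluronic; replication: one well per compound; doses: one concentration, 7.94 µM nominal, 0.794% DMSO; timing: preincubation 30 min plus labeling 45 min at 25 °C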
m-calpain inh: inhibitors of pig calpain II; purified calpain II, fluorogenic peptide substrate, 30 min; inhibition, % at 16 µM; 220,000 tested, 0.37% active;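 active = inhibition above about 50%, limit read from the data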
* marks the source's active call; other numbers are inactive results; / = no result given; + = active, no number. A selection: hits, their analogues and other compounds. The true share with any hit is near 1.1%.

SMILES	Furin inhibitor	NCF1 inh	RBBP9 inh	m-calpain inh
C/C=C(/C)C(=O)Nc1cccc(C2=NOC3(C2)C[C@H](C(N)=O)N(C(=O)c2ccc(Cl)cc2)C3)c1 (stereo partly drawn)	-20	42*	/	-30
COc1ccc([N+](=O)[O-])cc1N(CC(=O)NCCCOC(C)C)S(C)(=O)=O	-7	-10	2	-15
Nc1ccc(-c2cnc[nH]2)cc1[N+](=O)[O-]	-13	-4	-8	-11
O=C(Cc1cccs1)N=Nc1c(O)[nH]c2ccccc12	-5	10	6	20
COc1cc2c(cc1NC(=O)/C=C/c1ccccc1)oc1ccccc12	-7	-11	-11	-9
CCCn1c(SCc2nc3ccccc3s2)n[nH]c1=O	-12	-21	-10	50*
CC(=O)c1cccc(NC(=O)C2CCCN(S(=O)(=O)c3cccc4cccnc34)C2)c1 (stereo not drawn)	-28	-1	-6	-6
Cc1ccccc1-c1nc(CS(=O)(=O)CC(=O)NCCN2CCOCC2)c(C)o1	-24	69*	-7	-6
COc1ccc(Br)cc1CNC(=O)CCc1nc(-c2ccc(C)cc2)no1	26*	-18	0	0
COc1ccc(/C=C/C(=O)Nc2ccccc2Cl)cc1S(=O)(=O)N1CCOCC1	-26	-8	-1	-20
Cc1ccnc(NC(=O)c2cc(-n3cnnc3)ccc2Cl)c1	-23	-15	-6	-10
O=C(COc1ccc(Cl)cc1Cl)Nc1ccc(CN2CCCCC2)cc1	-16	38*	0	12
CO/N=C/c1ccc(Sc2ccccc2N)c([N+](=O)[O-])c1	-4	-8	-10	62*
Oc1ccc(N2CCN(C(=S)NCCc3ccccc3)CC2)cc1	-9	95*	1	-2
CCN(CC)CCCNC1=C(Cl)C(=O)c2ccccc2C1=O	-14	-3	-8	51*
Cc1noc(C)c1COC(=O)/C=C/c1ccccc1Cl	2	0	-5	33
COc1ccc(/C=C/C(=O)NC(=S)Nc2ccc(C(=O)O)cc2)cc1	-5	-22	-6	74*
COc1ccc(Nc2nc3ccccc3nc2NS(=O)(=O)c2ccc(NC(C)=O)cc2)cc1	-6	-8	-9	-2
Cc1noc(C)c1COC(=O)C(c1ccccc1)c1ccccc1	-21	2	-4	58*
CC(C)CCN(C(=O)Nc1ccccc1)C(C)c1cccs1 (stereo not drawn)	-14	-5	-2	51*
CCc1ccc(N2C(=O)C3C4CCC(C4=C(C)C)C3C2=O)cc1 (stereo not drawn)	-13	-2	-3	-1
Cc1[nH]ccc2c1[nH]c1cc(=O)ccc12	-94	46*	-7	-326
CCN(CC)S(=O)(=O)c1ccc2oc(C(=O)NC(C)C)c(C)c2c1	-20	-6	-2	-21
Cc1ccc(C(=O)NCC(=O)N/N=C/c2sccc2C)cc1[N+](=O)[O-]	-18	-5	-10	-2
CO/N=C/c1ccc(Sc2ccccc2)c([N+](=O)[O-])c1	-17	-11	-2	9
SMILES	Furin inhibitor	NCF1 inh	RBBP9 inh	m-calpain inh
COc1ccc(N2C(=O)N(Cc3ccccc3F)c3ccccc3S2(=O)=O)cc1	-23	-10	-19	58*
CCOC(=O)C1CCN(C(=O)Nc2ccc(OCc3ccccc3)cc2)CC1	-9	44*	-1	6
Nc1nc2c(nc(SCc3ccccc3Br)n2C2OC(CO)C(O)C2O)c(=O)[nH]1 (stereo not drawn)	-28	-7	-3	-6
O=C(c1ccco1)N1C(=O)c2cccc3cccc1c23	-21	150*	-2	-79
CCc1cc(=O)oc2cc3occ(-c4ccc(OC)c(F)c4)c3cc12	-13	47*	-4	-6
CCOC(=O)C1CCCN(C(=O)CSc2ccccc2)C1 (stereo not drawn)	-23	-2	-6	-8
O=S(=O)(NCCSc1ccccn1)c1ccc(Br)cc1	-26	-9	2	-14
COc1cccc(NC(=S)N(CCCN2CCCC2)Cc2cccn2Cc2ccc(Cl)cc2)c1	-6	-10	-2	24
CCc1ccc2c(c1)C(O)(CC(=O)c1cccs1)C(=O)N2 (stereo not drawn)	-23	-2	2	-30
Cc1ccccc1C(=O)Nc1ccc2c(C#N)c3nc4ccccc4nc3n2c1	1	34*	-9	-25
CCC(=O)NCc1cc(-c2nn(C)c(=O)c3ccccc23)ccc1C	-14	-2	2	9
O=C(O)c1ccc(NC2=C(Cl)C(=O)c3ccccc3C2=O)cc1	-2	10	-11	58*
O=C(c1cc(COc2c(F)cccc2F)on1)N1CCC(c2ccccc2Cl)C1 (stereo not drawn)	-8	-12	-5	55*
O=C(CSc1nnnn1-c1ccccc1)CSc1nnnn1-c1ccccc1	-27	-11	-4	76*
Brc1ccc(-c2nnc3ccc(Nc4ccccc4)nn23)cc1	-19	-6	1	-29
O=C(/C=C/c1ccc2c(c1)OCO2)c1ccc[nH]1	4	81*	-7	7
Cn1c(N)c(C(=O)COC(=O)CCC2CCCCC2)c(=O)n(C)c1=O	-6	-2	-6	78*
CN1C(=O)N(C)C2(c3ccccc3)N(C)C(=O)NC12c1ccccc1 (stereo not drawn)	-22	49*	-2	30
O=Cc1cccn1-c1nccc(-c2ccco2)n1	-19	10	-3	-19
NC1=NC[C@H](Cc2ccc(O)cc2)N1CCc1cccc2ccccc12	-22	63*	/	-38
O=C(Cc1cccs1)N1CCN(c2ccc([N+](=O)[O-])cc2)CC1	-23	3	-6	-93
Cc1ccc(NC(=O)c2cc(-n3cnnc3)ccc2Cl)c(C)c1	-5	42*	-3	2
c1ccc(CN(CC2=NCCN2)c2ccccc2)cc1	-18	-3	-2	7
O=C(O)CNc1ncccc1[N+](=O)[O-]	-17	50*	-4	22
CCOC(=O)N1CCN(C(=O)c2ccc(NC(=O)CC)cc2)CC1	3	-8	-5	2
SMILES	Furin inhibitor	NCF1 inh	RBBP9 inh	m-calpain inh
CCc1nnc(NCC(=O)N2CCc3ccccc32)s1	-9	+	-11	-209
O=C1C2=C(C(c3ccccc3)=NCCN2)C(c2cccc([N+](=O)[O-])c2)N1c1ccccc1 (stereo not drawn)	-12	-10	-3	-41
O=C(NCCCN1CCCCCC1)c1ccc(CS(=O)(=O)Cc2ccccc2F)o1	-18	89*	-7	25
CC(c1cccs1)N(C(=O)Nc1ccccc1)C1CCCCC1 (stereo not drawn)	-21	-16	-8	-6
COc1ccc(NC(=O)C2CCCN(S(=O)(=O)c3cccc4cccnc34)C2)c(OC)c1 (stereo not drawn)	-14	-7	0	124*
N#C/C(=C\c1ccc(N2CCCCC2)o1)C(N)=O	5	-24	-6	-10
CCOC(=O)C1(CCc2ccccc2)CCN(C(=O)CCn2cncn2)CC1	-24	-3	-1	-9
O=C1C(Cl)=C(Nc2ccccc2)C(=O)c2ccccc21	-24	-7	-9	43

High-throughput results: PubChem BioAssay, several laboratories
